Results from ChEMBL document CHEMBL4229335 (Eur J Med Chem, 2018).

Legend:
[1] = tested on: L02; assay: Antiproliferative activity against human LO2 cells after 72 hrs by MTT assay; type: cell-based; conditions: L02, 72 h
In short: (§1)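 MTT assay with 72 h exposure to graded concentrations in triplicate. MTT solution then DMSO were added, followed by 10 min at room temperature, with absorbance read at 490 nm. IC50 is reported as the mean of three independent experiments. 5-FU served as positive control.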

[2] = tested on: Bel7402/5-FU; assay: Antiproliferative activity against human Bel7402/5-FU cells after 72 hrs by MTT assay; type: functional, cell-based; in short: as §1
[3] = tested on: HL-60; assay: Antiproliferative activity against human HL60 cells after 72 hrs by MTT assay; type: functional, cell-based; conditions: HL-60, 72 h; in short: as §1
[4] = tested on: PC-3; assay: Antiproliferative activity against human PC3 cells after 72 hrs by MTT assay; type: functional, cell-based; conditions: PC-3, 72 h; in short: as §1
[5] = Selectivity index, ratio of IC50 for human LO2 cells to IC50 for human Bel7402 cells; type: toxicity; conditions: LO2 cells versus Bel7402 cells, read-out: Ratio IC50
In short: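 SI was calculated as IC50 in L-02 normal liver cells divided by IC50 in Bel-7402 cells, both from the 72 h MTT assay.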

[6] = tested on: Bel-7402; assay: Antiproliferative activity against human Bel7402 cells after 72 hrs by MTT assay; type: functional, cell-based; conditions: Bel-7402, 72 h; in short: as §1

Row | Compound | IC50 [1] | IC50 [2] | IC50 [3] | IC50 [4] | selectivity ratio [5] | IC50 [6]
1 | C=C1C(=O)[C@@]23C(=O)O[C@H]4CCC(C)(C)[C@H]5C(=O)OC[C@@]45[C@@H]2CC[C@@H]1[C@H]3O | 25.5 µM | 19.6 µM | 20.6 µM | 22.6 µM | 1.6 | 
2 | O=C(O)CCCc1ccc(N(CCCl)CCCl)cc1 [CHLORAMBUCIL] | > 100 µM | > 100 µM |  |  |  | > 100 µM
3 | C=C1C(=O)[C@@]23C(=O)O[C@H]4CCC(C)(C)[C@H]5[C@H](OC(=O)CCC(=O)N[C@@H](Cc6ccc(N(CCCl)CCCl)cc6)C(=O)OC)OC[C@@]45[C@@H]2CC[C@@H]1[C@H]3OC(=O)CCC(=O)N[C@@H](Cc1ccc(N(CCCl)CCCl)cc1)C(=O)OC | > 100 µM | 7.93 µM | 17.6 µM | > 100 µM |  | 5.73 µM
